Source: ChEMBL document CHEMBL3576819, “Design, synthesis, biological evaluation and molecular docking studies of phenylpropanoid derivatives as potent anti-hepatitis B virus agents” (Eur J Med Chem, 2015)

Key:
[1] = tested on: Hepatitis B virus; test: Antiviral activity against Hepatitis B virus infected in human HepG2.2.15 cells assessed as inhibition of HBsAg secretion at 300 uM after 6 days by ELISA; type: functional; conditions: HepG2 2.2.15, 144 h
Method in brief: (§1)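 HepG2.2.15 cells (MEM, 10% FBS, 380 µg/ml G418) seeded at 1×10^5 cells/ml, held 24 h at 37 °C, then treated with various drug concentrations; medium with drug renewed every 3 d for up to 9 d. Culture medium sampled on days 3, 6 and 9, stored at -20 °C, and assayed for secreted antigen. Lamivudine as positive control; IC50 = 50% inhibition of secretion; means of at least two experiments.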

[2] = tested on: Hepatitis B virus; test: Antiviral activity against Hepatitis B virus infected in human HepG2.2.15 cells assessed as inhibition of HBsAg secretion at 75 uM after 6 days by ELISA; type: functional; conditions: HepG2 2.2.15, 144 h; method in brief: as §1
[3] = Selectivity index, ratio of CC50 for human HepG2.2.15 cells to IC50 for Hepatitis B virus infected in human HepG2.2.15 cells assessed as inhibition of HBsAg secretion; type: functional
Method in brief: (§2)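 Selectivity index computed as CC50/IC50, with CC50 from cell death of HepG2.2.15 cells after 9 days of treatment (OD 450 nm) and IC50 from 50% inhibition of HBeAg or HBsAg secretion in the same cells; medium with drug renewed every 3 d.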

[4] = tested on: Hepatitis B virus; test: Antiviral activity against Hepatitis B virus infected in human HepG2.2.15 cells assessed as inhibition of HBsAg secretion at 150 uM after 3 days by ELISA; type: functional; conditions: HepG2 2.2.15, 72 h; method in brief: as §1
[5] = Cytotoxicity against human HepG2.2.15 cells assessed as cell death after 9 days by MTT assay; type: cell-based, HepG2 2.2.15
Method in brief: (§3)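 HepG2.2.15 cells (MEM, 10% FBS, 380 µg/ml G418, 37 °C, 5% CO2) seeded at 1×10^5 cells/ml, cultured 24 h, then exposed to various drug concentrations; drug-containing medium renewed every 3 d. OD read at 450 nm after 9 days; percent cell death calculated; CC50 = concentration killing 50% of cells. Means of at least two experiments.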

[6] = tested on: Hepatitis B virus; test: Antiviral activity against Hepatitis B virus infected in human HepG2.2.15 cells assessed as inhibition of HBsAg secretion by ELISA; type: functional, organism-based; conditions: HepG2 2.2.15; method in brief: as §1
[7] = tested on: Hepatitis B virus; test: Antiviral activity against Hepatitis B virus infected in human HepG2.2.15 cells assessed as inhibition of HBeAg secretion by ELISA; type: functional, organism-based; conditions: HepG2 2.2.15; method in brief: as §1
[8] = tested on: Hepatitis B virus; test: Antiviral activity against Hepatitis B virus infected in human HepG2.2.15 cells assessed as cell survival at 150 uM after 9 days (reference value: 100%); type: functional; conditions: HepG2 2.2.15, 216 h; method in brief: as §3
[9] = Selectivity index, ratio of CC50 for human HepG2.2.15 cells to IC50 for Hepatitis B virus infected in human HepG2.2.15 cells assessed as inhibition of HBeAg secretion; type: functional; method in brief: as §2
[10] = tested on: Hepatitis B virus; test: Antiviral activity against Hepatitis B virus infected in human HepG2.2.15 cells assessed as inhibition of HBsAg secretion at 37.5 uM after 3 days by ELISA; type: functional; conditions: HepG2 2.2.15, 72 h; method in brief: as §1
[11] = tested on: Hepatitis B virus; test: Antiviral activity against Hepatitis B virus infected in human HepG2.2.15 cells assessed as inhibition of HBeAg secretion at 150 uM after 6 days by ELISA; type: functional; conditions: HepG2 2.2.15, 144 h; method in brief: as §1
[12] = tested on: Hepatitis B virus; test: Antiviral activity against Hepatitis B virus infected in human HepG2.2.15 cells assessed as inhibition of HBsAg secretion at 75 uM after 9 days by ELISA; type: functional; conditions: HepG2 2.2.15, 216 h; method in brief: as §1
[13] = tested on: Hepatitis B virus; test: Antiviral activity against Hepatitis B virus infected in human HepG2.2.15 cells assessed as inhibition of HBsAg secretion at 150 uM after 9 days by ELISA; type: functional; conditions: HepG2 2.2.15, 216 h; method in brief: as §1
[14] = tested on: Hepatitis B virus; test: Antiviral activity against Hepatitis B virus infected in human HepG2.2.15 cells assessed as inhibition of HBeAg secretion at 37.5 uM after 6 days by ELISA; type: functional; conditions: HepG2 2.2.15, 144 h; method in brief: as §1
[15] = tested on: Hepatitis B virus; test: Antiviral activity against Hepatitis B virus infected in human HepG2.2.15 cells assessed as inhibition of HBsAg secretion at 300 uM after 9 days by ELISA; type: functional; conditions: HepG2 2.2.15, 216 h; method in brief: as §1
[16] = tested on: Hepatitis B virus; test: Antiviral activity against Hepatitis B virus infected in human HepG2.2.15 cells assessed as inhibition of HBeAg secretion at 75 uM after 3 days by ELISA; type: functional; conditions: HepG2 2.2.15, 72 h; method in brief: as §1
[17] = tested on: Hepatitis B virus; test: Antiviral activity against Hepatitis B virus infected in human HepG2.2.15 cells assessed as inhibition of HBeAg secretion at 300 uM after 6 days by ELISA; type: functional; conditions: HepG2 2.2.15, 144 h; method in brief: as §1
[18] = tested on: Hepatitis B virus; test: Antiviral activity against Hepatitis B virus infected in human HepG2.2.15 cells assessed as inhibition of HBeAg secretion at 150 uM after 3 days by ELISA; type: functional; conditions: HepG2 2.2.15, 72 h; method in brief: as §1
[19] = tested on: Hepatitis B virus; test: Antiviral activity against Hepatitis B virus infected in human HepG2.2.15 cells assessed as cell survival at 300 uM after 9 days (reference value: 100%); type: functional; conditions: HepG2 2.2.15, 216 h; method in brief: as §3
[20] = tested on: Hepatitis B virus; test: Antiviral activity against Hepatitis B virus infected in human HepG2.2.15 cells assessed as inhibition of HBeAg secretion at 37.5 uM after 3 days by ELISA; type: functional; conditions: HepG2 2.2.15, 72 h; method in brief: as §1
[21] = tested on: Hepatitis B virus; test: Antiviral activity against Hepatitis B virus infected in human HepG2.2.15 cells assessed as cell survival at 75 uM after 9 days (reference value: 100%); type: functional; conditions: HepG2 2.2.15, 216 h; method in brief: as §3
[22] = tested on: Hepatitis B virus; test: Antiviral activity against Hepatitis B virus infected in human HepG2.2.15 cells assessed as inhibition of HBeAg secretion at 75 uM after 6 days by ELISA; type: functional; conditions: HepG2 2.2.15, 144 h; method in brief: as §1
[23] = tested on: Hepatitis B virus; test: Antiviral activity against Hepatitis B virus infected in human HepG2.2.15 cells assessed as inhibition of HBsAg secretion at 37.5 uM after 9 days by ELISA; type: functional; conditions: HepG2 2.2.15, 216 h; method in brief: as §1
[24] = tested on: Hepatitis B virus; test: Antiviral activity against Hepatitis B virus infected in human HepG2.2.15 cells assessed as inhibition of HBeAg secretion at 37.5 uM after 9 days by ELISA; type: functional; conditions: HepG2 2.2.15, 216 h; method in brief: as §1
[25] = tested on: Hepatitis B virus; test: Antiviral activity against Hepatitis B virus infected in human HepG2.2.15 cells assessed as inhibition of HBeAg secretion at 75 uM after 9 days by ELISA; type: functional; conditions: HepG2 2.2.15, 216 h; method in brief: as §1
[26] = tested on: Hepatitis B virus; test: Antiviral activity against Hepatitis B virus infected in human HepG2.2.15 cells assessed as inhibition of HBsAg secretion at 75 uM after 3 days by ELISA; type: functional; conditions: HepG2 2.2.15, 72 h; method in brief: as §1
[27] = tested on: Hepatitis B virus; test: Antiviral activity against Hepatitis B virus infected in human HepG2.2.15 cells assessed as inhibition of HBsAg secretion at 37.5 uM after 6 days by ELISA; type: functional; conditions: HepG2 2.2.15, 144 h; method in brief: as §1
[28] = tested on: Hepatitis B virus; test: Antiviral activity against Hepatitis B virus infected in human HepG2.2.15 cells assessed as cell survival at 37.5 uM after 9 days (reference value: 100%); type: functional; conditions: HepG2 2.2.15, 216 h; method in brief: as §3
[29] = tested on: Hepatitis B virus; test: Antiviral activity against Hepatitis B virus infected in human HepG2.2.15 cells assessed as inhibition of HBsAg secretion at 150 uM after 6 days by ELISA; type: functional; conditions: HepG2 2.2.15, 144 h; method in brief: as §1
[30] = tested on: Hepatitis B virus; test: Antiviral activity against Hepatitis B virus infected in human HepG2.2.15 cells assessed as inhibition of HBeAg secretion at 150 uM after 9 days by ELISA; type: functional; conditions: HepG2 2.2.15, 216 h; method in brief: as §1
[31] = tested on: Hepatitis B virus; test: Antiviral activity against Hepatitis B virus infected in human HepG2.2.15 cells assessed as inhibition of HBsAg secretion at 300 uM after 3 days by ELISA; type: functional; conditions: HepG2 2.2.15, 72 h; method in brief: as §1
[32] = tested on: Hepatitis B virus; test: Antiviral activity against Hepatitis B virus infected in human HepG2.2.15 cells assessed as inhibition of HBeAg secretion at 300 uM after 3 days by ELISA; type: functional; conditions: HepG2 2.2.15, 72 h; method in brief: as §1
[33] = tested on: Hepatitis B virus; test: Antiviral activity against Hepatitis B virus infected in human HepG2.2.15 cells assessed as inhibition of HBeAg secretion at 300 uM after 9 days by ELISA; type: functional; conditions: HepG2 2.2.15, 216 h; method in brief: as §1

COc1cc(/C=C/C(=O)O/N=C/c2ccco2)cc(OC)c1OC
inhibition at 300 µM [1]: 50.1%
inhibition at 75 µM [2]: 28.9%
Ratio CC50/IC50 [3]: 6.06
inhibition at 150 µM [4]: 23.7%
CC50 at 216 h [5]: 1050 µM
IC50 [6]: 173 µM
IC50 [7]: 190 µM
viability at 150 µM [8]: 93.2%
Ratio CC50/IC50 [9]: 5.54
inhibition at 37.5 µM [10]: 8.45%
inhibition at 150 µM [11]: 34.3%
inhibition at 75 µM [12]: 36%
inhibition at 150 µM [13]: 47.1%
inhibition at 37.5 µM [14]: 17.9%
inhibition at 300 µM [15]: 60.8%
inhibition at 75 µM [16]: 13.2%
inhibition at 300 µM [17]: 42.6%
inhibition at 150 µM [18]: 22.6%
viability at 300 µM [19]: 76.1%
inhibition at 37.5 µM [20]: 5.59%
viability at 75 µM [21]: 127%
inhibition at 75 µM [22]: 25.8%
inhibition at 37.5 µM [23]: 15.8%
inhibition at 37.5 µM [24]: 25.4%
inhibition at 75 µM [25]: 35.6%
inhibition at 75 µM [26]: 16.2%
inhibition at 37.5 µM [27]: 15.2%
viability at 37.5 µM [28]: 133%
inhibition at 150 µM [29]: 36.4%
inhibition at 150 µM [30]: 45.1%
inhibition at 300 µM [31]: 36.7%
inhibition at 300 µM [32]: 29.2%
inhibition at 300 µM [33]: 58%

COc1ccc(/C=C/C(=O)O)cc1OC [O,O'-DIMETHYLCAFFEIC ACID]
Ratio CC50/IC50 [3]: <0.89
CC50 at 216 h [5]: 535 µM
IC50 [6]: > 600 µM
IC50 [7]: > 600 µM
Ratio CC50/IC50 [9]: <0.89

COc1cc(/C=C/C(=O)O/N=C/c2ccccn2)cc(OC)c1OC
inhibition at 300 µM [1]: 40.5%
inhibition at 75 µM [2]: 17.2%
Ratio CC50/IC50 [3]: 5.52
inhibition at 150 µM [4]: 8.39%
CC50 at 216 h [5]: 787 µM
IC50 [6]: 143 µM
IC50 [7]: 150 µM
viability at 150 µM [8]: 98.1%
Ratio CC50/IC50 [9]: 5.25
inhibition at 150 µM [11]: 35.1%
inhibition at 75 µM [12]: 39.2%
inhibition at 150 µM [13]: 47.3%
inhibition at 37.5 µM [14]: 21.4%
inhibition at 300 µM [15]: 66.7%
inhibition at 75 µM [16]: 20.3%
inhibition at 300 µM [17]: 53.6%
inhibition at 150 µM [18]: 28.2%
viability at 300 µM [19]: 89%
inhibition at 37.5 µM [20]: 13.4%
viability at 75 µM [21]: 107%
inhibition at 75 µM [22]: 29.2%
inhibition at 37.5 µM [23]: 24.1%
inhibition at 37.5 µM [24]: 30.2%
inhibition at 75 µM [25]: 41.2%
inhibition at 75 µM [26]: 2.96%
inhibition at 37.5 µM [27]: 12.7%
viability at 37.5 µM [28]: 108%
inhibition at 150 µM [29]: 29.6%
inhibition at 150 µM [30]: 47.9%
inhibition at 300 µM [31]: 15.1%
inhibition at 300 µM [32]: 34.2%
inhibition at 300 µM [33]: 61.1%
